In ChEMBL document CHEMBL2151038, “Synthesis, characterization and biological evaluation of some novel 2,4-thiazolidinediones as potential cytotoxic, antimicrobial and antihyperglycemic agents” (Bioorg Med Chem Lett, 2012):
≈ marks a conversion by molar mass, not a printed value.

How the values were obtained:
[1] = test system: Artemia salina; assay: Cytotoxicity in brine shrimps larvae assessed as mortality after 24 hrs; type: functional; settings: read-out: ED50 (the source's name)
Summary of the method: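 Artemia salina nauplii hatched 38 h under constant aeration in sterile brine (sea salt 38 g/L, pH 8.5 with 1 N NaOH). Ten nauplii per vial were exposed to a range of compound concentrations at 37 °C for 24 h under incandescent light, alongside vehicle-treated controls. Survivors were counted, % lethality was taken from mean survivors versus control, and ED50 came from probit analysis.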

[2] = test system: Rattus norvegicus; assay: Antihyperglycemic activity in po dosed streptozotocin-induced type 2 diabetic Wistar albino rat assessed as reduction in plasma glucose level by glucometer; type: functional, organism-based
Summary of the method: (§1)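 Wistar albino rats of either sex, 150–200 g, fasted 16 h. Diabetes induced by nicotinamide 150 mg/kg, then STZ 65 mg/kg in citrate buffer pH 4.5. Glucose confirmed after 48 h. Groups of six. Oral dosing as 0.25% sodium CMC suspension at 10, 30 or 50 mg/kg. Rosiglitazone was the reference. Retro-orbital plasma glucose measured by glucometer before dosing and at 1, 2, 4, 6, 8, 12 and 24 h. Results as mean ± SEM, compared by ANOVA, t-test and Dunnett's test.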

[3] = test system: Bacillus subtilis; assay: Antibacterial activity against Bacillus subtilis NCIM 2063 after 24 hrs by NCCLS agar well diffusion method; type: functional; settings: NCIM 2063, 24 h
Summary of the method: (§2)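 Nutrient agar seeded with 0.1 mL bacterial suspension (10⁵ CFU/mL in 0.85% saline). 6 mm wells filled with 0.1 mL compound. Plates in triplicate, 37 ± 0.5 °C for 24 h. MIC = lowest concentration giving complete growth inhibition.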

[4] = test system: Bacillus pumilus; assay: Antibacterial activity against Bacillus pumilus NCIM 2327 after 24 hrs by NCCLS agar well diffusion method; type: functional; settings: NCIM 2327, 24 h; summary of the method: as §2
[5] = test system: Staphylococcus aureus; assay: Antibacterial activity against Staphylococcus aureus NCIM 2079 after 24 hrs by NCCLS agar well diffusion method; type: functional; settings: NCIM 2079, 24 h; summary of the method: as §2
[6] = test system: Micrococcus luteus; assay: Antibacterial activity against Micrococcus luteus NCIM 2155 after 24 hrs by NCCLS agar well diffusion method; type: functional; settings: NCIM 2155, 24 h; summary of the method: as §2
[7] = test system: Pseudomonas aeruginosa; assay: Antibacterial activity against Pseudomonas aeruginosa NCIM 2036 after 24 hrs by NCCLS agar well diffusion method; type: functional; settings: NCIM 2036, 24 h; summary of the method: as §2
[8] = test system: Klebsiella pneumoniae; assay: Antibacterial activity against Klebsiella pneumoniae NCIM 5082 after 24 hrs by NCCLS agar well diffusion method; type: functional; settings: NCIM 5082, 24 h; summary of the method: as §2
[9] = test system: Escherichia coli; assay: Antibacterial activity against Escherichia coli NCIM 2065 after 24 hrs by NCCLS agar well diffusion method; type: functional; settings: NCIM 2065, 24 h; summary of the method: as §2
[10] = test system: Proteus vulgaris; assay: Antibacterial activity against Proteus vulgaris NCIM 2813 after 24 hrs by NCCLS agar well diffusion method; type: functional; settings: NCIM 2813, 24 h; summary of the method: as §2
[11] = test system: Candida albicans; assay: Antifungal activity against Candida albicans NCIM 3102 after 48 hrs by NCCLS agar well diffusion method; type: functional; settings: NCIM 3102, 48 h
Summary of the method: (§3)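 Spore suspensions in sterile distilled water adjusted to 10⁶ CFU/mL, 0.1 mL spread on potato-dextrose agar. 6 mm wells received 0.1 mL compound in 1% DMSO (final 16–512 µg/mL). Controls: 1% DMSO and ketoconazole (16 µg/mL). Triplicate plates, 48 h at 28 ± 0.2 °C. MIC = lowest concentration completely inhibiting growth.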

[12] = test system: Aspergillus niger; assay: Antifungal activity against Aspergillus niger NCIM 548 after 48 hrs by NCCLS agar well diffusion method; type: functional; settings: NCIM 548, 48 h; summary of the method: as §3
[13] = test system: Aspergillus oryzae; assay: Antifungal activity against Aspergillus oryzae NCIM 643 after 48 hrs by NCCLS agar well diffusion method; type: functional; settings: NCIM 643, 48 h; summary of the method: as §3
[14] = test system: Penicillium chrysogenum; assay: Antifungal activity against Penicillium chrysogenum NCIM 738 after 48 hrs by NCCLS agar well diffusion method; type: functional; settings: NCIM 738, 48 h; summary of the method: as §3
[15] = Toxicity in mouse assessed as changes in vital functions; type: organism-based; settings: in vivo
[16] = test system: Rattus norvegicus; assay: Antihyperglycemic activity in streptozotocin-induced type 2 diabetic Wistar albino rat assessed as reduction in plasma glucose level at 10 mg/kg, po by glucometer; type: functional; summary of the method: as §1
[17] = test system: Rattus norvegicus; assay: Antihyperglycemic activity in streptozotocin-induced type 2 diabetic Wistar albino rat assessed as reduction in plasma glucose level at 30 mg/kg, po by glucometer; type: functional; summary of the method: as §1
[18] = test system: Rattus norvegicus; assay: Antihyperglycemic activity in streptozotocin-induced type 2 diabetic Wistar albino rat assessed as reduction in plasma glucose level at 50 mg/kg, po by glucometer; type: functional; summary of the method: as §1

Structure (SMILES) | EC50 [1] | Activity [2] | MIC [3] | MIC [4] | MIC [5] | MIC [6] | MIC [7] | MIC [8] | MIC [9] | MIC [10] | MIC [11] | MIC [12] | MIC [13] | MIC [14] | MTD [15] | Activity [16] | Activity [17] | Activity [18]
O=C1NC(=O)/C(=C/c2ccc(/C=C/C(=O)c3ccc4c(c3)Cc3ccccc3-4)cc2)S1 | 39.7 µg/mL (≈ 93.6 µM) | Dose-dependent effect | 256 µg/mL (≈ 604 µM) | 256 µg/mL (≈ 604 µM) | 256 µg/mL (≈ 604 µM) | 512 µg/mL (≈ 1210 µM) | 128 µg/mL (≈ 302 µM) | 256 µg/mL (≈ 604 µM) | 128 µg/mL (≈ 302 µM) | 512 µg/mL (≈ 1210 µM) | 256 µg/mL (≈ 604 µM) | 256 µg/mL (≈ 604 µM) | 256 µg/mL (≈ 604 µM) | 512 µg/mL (≈ 1210 µM) | 2000 mg/kg | 39.83 mg/dL | 44.62 mg/dL | 52.81 mg/dL
COc1cccc(C(=O)/C=C/c2ccc(/C=C3\SC(=O)NC3=O)cc2)c1 | 18.7 µg/mL (≈ 51.2 µM) | Dose-dependent effect | 128 µg/mL (≈ 350 µM) | 128 µg/mL (≈ 350 µM) | 128 µg/mL (≈ 350 µM) | 256 µg/mL (≈ 701 µM) | 128 µg/mL (≈ 350 µM) | 128 µg/mL (≈ 350 µM) | 128 µg/mL (≈ 350 µM) | 256 µg/mL (≈ 701 µM) | 128 µg/mL (≈ 350 µM) | 64 µg/mL (≈ 175 µM) | 256 µg/mL (≈ 701 µM) | 256 µg/mL (≈ 701 µM) | 2000 mg/kg | 16.41 mg/dL | 28.73 mg/dL | 34.61 mg/dL
O=C1NC(=O)/C(=C/c2ccc(/C=C/C(=O)c3cccc([N+](=O)[O-])c3)cc2)S1 | 56.1 µg/mL (≈ 147 µM) | Dose-dependent effect | 256 µg/mL (≈ 673 µM) | 256 µg/mL (≈ 673 µM) | 128 µg/mL (≈ 337 µM) | 256 µg/mL (≈ 673 µM) | 128 µg/mL (≈ 337 µM) | 256 µg/mL (≈ 673 µM) | 128 µg/mL (≈ 337 µM) | 512 µg/mL (≈ 1350 µM) | 512 µg/mL (≈ 1350 µM) | 256 µg/mL (≈ 673 µM) | 128 µg/mL (≈ 337 µM) | 256 µg/mL (≈ 673 µM) | 2000 mg/kg | 11.18 mg/dL | 14.72 mg/dL | 16.56 mg/dL
Cc1cccc(C(=O)/C=C/c2ccc(/C=C3\SC(=O)NC3=O)cc2)c1O | 33.1 µg/mL (≈ 90.6 µM) | Dose-dependent effect | 64 µg/mL (≈ 175 µM) | 128 µg/mL (≈ 350 µM) | 128 µg/mL (≈ 350 µM) | 512 µg/mL (≈ 1400 µM) | 64 µg/mL (≈ 175 µM) | 64 µg/mL (≈ 175 µM) | 64 µg/mL (≈ 175 µM) | 32 µg/mL (≈ 87.6 µM) | 64 µg/mL (≈ 175 µM) | 128 µg/mL (≈ 350 µM) | 128 µg/mL (≈ 350 µM) | 256 µg/mL (≈ 701 µM) | 2000 mg/kg | 36.76 mg/dL | 43.14 mg/dL | 49.99 mg/dL
O=C1NC(=O)/C(=C/c2ccc(/C=C/C(=O)c3cccnc3)cc2)S1 | 31.4 µg/mL (≈ 93.4 µM) | Dose-dependent effect | 128 µg/mL (≈ 381 µM) | 128 µg/mL (≈ 381 µM) | 128 µg/mL (≈ 381 µM) | 128 µg/mL (≈ 381 µM) | 128 µg/mL (≈ 381 µM) | 128 µg/mL (≈ 381 µM) | 128 µg/mL (≈ 381 µM) | 256 µg/mL (≈ 761 µM) | 128 µg/mL (≈ 381 µM) | 256 µg/mL (≈ 761 µM) | 128 µg/mL (≈ 381 µM) | 256 µg/mL (≈ 761 µM) | 2000 mg/kg | 19.04 mg/dL | 27.86 mg/dL | 31.81 mg/dL
CC(=O)N1CCN(c2ccc(OCC3COC(Cn4ccnc4)(c4ccc(Cl)cc4Cl)O3)cc2)CC1 (stereo not drawn) [KETOCONAZOLE] | – | – | – | – | – | – | – | – | – | – | 16 µg/mL (≈ 30.1 µM) | 16 µg/mL (≈ 30.1 µM) | 16 µg/mL (≈ 30.1 µM) | 16 µg/mL (≈ 30.1 µM) | – | – | – | –
O=C1NC(=O)/C(=C/c2ccc(/C=C/C(=O)c3ccccc3O)cc2)S1 | 41.4 µg/mL (≈ 118 µM) | Dose-dependent effect | 512 µg/mL (≈ 1460 µM) | 512 µg/mL (≈ 1460 µM) | 256 µg/mL (≈ 729 µM) | 512 µg/mL (≈ 1460 µM) | 256 µg/mL (≈ 729 µM) | 512 µg/mL (≈ 1460 µM) | 256 µg/mL (≈ 729 µM) | 512 µg/mL (≈ 1460 µM) | 512 µg/mL (≈ 1460 µM) | 512 µg/mL (≈ 1460 µM) | 512 µg/mL (≈ 1460 µM) | 512 µg/mL (≈ 1460 µM) | 2000 mg/kg | – | – | 14.44 mg/dL
O=C1NC(=O)/C(=C/c2ccc(/C=C/C(=O)c3cccs3)cc2)S1 | 4 µg/mL (≈ 11.7 µM) | Dose-dependent effect | 32 µg/mL (≈ 93.7 µM) | 16 µg/mL (≈ 46.9 µM) | 32 µg/mL (≈ 93.7 µM) | 32 µg/mL (≈ 93.7 µM) | 32 µg/mL (≈ 93.7 µM) | 16 µg/mL (≈ 46.9 µM) | 32 µg/mL (≈ 93.7 µM) | 64 µg/mL (≈ 187 µM) | 32 µg/mL (≈ 93.7 µM) | 32 µg/mL (≈ 93.7 µM) | 32 µg/mL (≈ 93.7 µM) | 32 µg/mL (≈ 93.7 µM) | 2000 mg/kg | – | 11.66 mg/dL | 13.71 mg/dL
COc1cc([C@@H]2c3cc4c(cc3[C@H](O)[C@H]3COC(=O)[C@H]23)OCO4)cc(OC)c1OC [PODOFILOX] | 3.61 µg/mL (≈ 8.71 µM) | – | – | – | – | – | – | – | – | – | – | – | – | – | – | – | – | –
CN(CCOc1ccc(CC2SC(=O)NC2=O)cc1)c1ccccn1 (stereo not drawn) [ROSIGLITAZONE] | – | – | – | – | – | – | – | – | – | – | – | – | – | – | – | 38.57 mg/dL | 14.83 mg/dL | 12.74 mg/dL
O=C1NC(=O)/C(=C/c2ccc(/C=C/C(=O)c3ccccc3)cc2)S1 | 44.7 µg/mL (≈ 133 µM) | Dose-dependent effect | 256 µg/mL (≈ 763 µM) | 256 µg/mL (≈ 763 µM) | 512 µg/mL (≈ 1530 µM) | 512 µg/mL (≈ 1530 µM) | 256 µg/mL (≈ 763 µM) | 512 µg/mL (≈ 1530 µM) | 256 µg/mL (≈ 763 µM) | 512 µg/mL (≈ 1530 µM) | 512 µg/mL (≈ 1530 µM) | 512 µg/mL (≈ 1530 µM) | 512 µg/mL (≈ 1530 µM) | 512 µg/mL (≈ 1530 µM) | 2000 mg/kg | – | 11.51 mg/dL | 15.61 mg/dL
